Where a SMILES comes first, the peptide text is derived from it. [ ]: non-standard residue; d: D form. The star is where a group is joined. Phe(4-guanidino) = N=C(N)Nc1ccc(C[C@H](N)C(=O)O)cc1; Phe(4-NH2) = Nc1ccc(C[C@H](N)C(=O)O)cc1; Tryptamide = c1ccc2c(CCN*)c[nH]c2c1; βAla = NCCC(=O)O
Key:
Homo sapiens = species on record: Homo sapiens; assay: Selectivity ratio of Ki for recombinant human furin to Ki for recombinant human PACE4
Method in brief: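 Ki values came from human recombinant enzymes expressed in S2 insect cells. Furin was assayed in 100 mM HEPES pH 7.5, 1 mM CaCl2, 1 mM β-mercaptoethanol and 1.8 g/L BSA. PACE4 was assayed in 20 mM Bis-Tris pH 6.5, 1 mM CaCl2 and 1.8 g/L BSA. Substrate was pERTKR-AMC at 100 µM, with inhibitor at 0–10 µM. Fluorescence (ex 370/em 460 nm) was read for 1 h, and Ki derived by Cheng-Prusoff.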

DU-145 [1] = assay: Antiproliferative activity against human DU145 cells after 72 hrs by MTT assay; assay type: functional, cell-based; details: DU-145, 72 h
Method in brief: (§1)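 MTT assay run 72 h. Seeding was ~1500 cells/well for DU145 and ~2500 cells/well for LNCaP, in RPMI 1640 with 5% FBS (DU145) or 10% FBS (LNCaP). Medium was changed after 24 h, then inhibitor added at 1–300 µM or 1–150 µM. MTT was added at 1 g/L final for 4 h and formazan dissolved in 2-propanol/HCl. Readings were relative to vehicle (water, 0.1% DMSO). IC50 was from at least two independent experiments.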

Furin = Furin (Homo sapiens, UniProt P09958); assay: Inhibition of recombinant human furin expressed in S2 insect cells using pyroGlu-Arg-Thr-Lys-Arg-AMC peptide as substrate after 1 hr by spectrofluorometry
Chain of Furin (P09958 whole entry): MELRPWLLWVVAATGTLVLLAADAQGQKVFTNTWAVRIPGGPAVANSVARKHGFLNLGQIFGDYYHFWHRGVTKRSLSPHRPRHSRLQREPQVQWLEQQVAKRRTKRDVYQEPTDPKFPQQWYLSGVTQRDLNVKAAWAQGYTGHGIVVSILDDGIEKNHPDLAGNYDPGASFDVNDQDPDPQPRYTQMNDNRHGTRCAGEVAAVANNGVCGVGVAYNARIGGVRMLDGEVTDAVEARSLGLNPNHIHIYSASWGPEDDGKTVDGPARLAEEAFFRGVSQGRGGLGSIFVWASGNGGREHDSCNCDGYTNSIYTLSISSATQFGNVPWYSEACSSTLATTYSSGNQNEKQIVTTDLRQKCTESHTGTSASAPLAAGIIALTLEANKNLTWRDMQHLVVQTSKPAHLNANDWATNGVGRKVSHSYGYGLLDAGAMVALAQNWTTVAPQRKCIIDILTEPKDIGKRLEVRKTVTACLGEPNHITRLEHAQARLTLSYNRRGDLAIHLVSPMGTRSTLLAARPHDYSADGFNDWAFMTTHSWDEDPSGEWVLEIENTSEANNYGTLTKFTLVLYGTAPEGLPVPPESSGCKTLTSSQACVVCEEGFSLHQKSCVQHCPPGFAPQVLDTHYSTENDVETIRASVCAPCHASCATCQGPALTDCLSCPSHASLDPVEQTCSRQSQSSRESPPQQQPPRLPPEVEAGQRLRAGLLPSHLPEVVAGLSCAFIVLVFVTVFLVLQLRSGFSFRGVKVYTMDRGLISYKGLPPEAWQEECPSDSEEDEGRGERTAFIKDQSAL
Method in brief: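 Furin was human recombinant from S2 insect cells, purified. Buffer 100 mM HEPES pH 7.5, 1 mM CaCl2, 1 mM β-mercaptoethanol, 1.8 g/L BSA. Substrate 100 µM per well, inhibitors 0–10 µM, 2 units enzyme. Real-time fluorescence (ex 370/em 460 nm) over 1 h. Ki by Cheng–Prusoff; duplicate or triplicate.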

DU-145 [2] = assay: Cytotoxicity against human DU145 cells assessed as effect on live cells >10 uM after 1.5 hrs by propidium iodide-staining based FACS analysis; assay type: cell-based; details: du-145, 1.5 h
Method in brief: (§2)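 DU145 cells (200 000 per well) exposed to peptides in serum-free medium for 1.5 h at 1, 10, 50 and 100 µM, or 1, 10, 15, 20, 30, 50, 100 µM for the dose-response set. Cells trypsinized, washed, resuspended in PBS, PI added (final 10 µg/mL), fluorescence read by flow cytometry; IC50(PI) from the dose-response curve; at least two independent experiments.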

[3] = target: T1, Proprotein convertase subtilisin/kexin type 6 (Homo sapiens, UniProt P29122); assay: Inhibition of recombinant human PACE4 expressed in S2 insect cells using pyroGlu-Arg-Thr-Lys-Arg-AMC peptide as substrate after 1 hr by spectrofluorometry
T1 sequence (P29122 whole entry): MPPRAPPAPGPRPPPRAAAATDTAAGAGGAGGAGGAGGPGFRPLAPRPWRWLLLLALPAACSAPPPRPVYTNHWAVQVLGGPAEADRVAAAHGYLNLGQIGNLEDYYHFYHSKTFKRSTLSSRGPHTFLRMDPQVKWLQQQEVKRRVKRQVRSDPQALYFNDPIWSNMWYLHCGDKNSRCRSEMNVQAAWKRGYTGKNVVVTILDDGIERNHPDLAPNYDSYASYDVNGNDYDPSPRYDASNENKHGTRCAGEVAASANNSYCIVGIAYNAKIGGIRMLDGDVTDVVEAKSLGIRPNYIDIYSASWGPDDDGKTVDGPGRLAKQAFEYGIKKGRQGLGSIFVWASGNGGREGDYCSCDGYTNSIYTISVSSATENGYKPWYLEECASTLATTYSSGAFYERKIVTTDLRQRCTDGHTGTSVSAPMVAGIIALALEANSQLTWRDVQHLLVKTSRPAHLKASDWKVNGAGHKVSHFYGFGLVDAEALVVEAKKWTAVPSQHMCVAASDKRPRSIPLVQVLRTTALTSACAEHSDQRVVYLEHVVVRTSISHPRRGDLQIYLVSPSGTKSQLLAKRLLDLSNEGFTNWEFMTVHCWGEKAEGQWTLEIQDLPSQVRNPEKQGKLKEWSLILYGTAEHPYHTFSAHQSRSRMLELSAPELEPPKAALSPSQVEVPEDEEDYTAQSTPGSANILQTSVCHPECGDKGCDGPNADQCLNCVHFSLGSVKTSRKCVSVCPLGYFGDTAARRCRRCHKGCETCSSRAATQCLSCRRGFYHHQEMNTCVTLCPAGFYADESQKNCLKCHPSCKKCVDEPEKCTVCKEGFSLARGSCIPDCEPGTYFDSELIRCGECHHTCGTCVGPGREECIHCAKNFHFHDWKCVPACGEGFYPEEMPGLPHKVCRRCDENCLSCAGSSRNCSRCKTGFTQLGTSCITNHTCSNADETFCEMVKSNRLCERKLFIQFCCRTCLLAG
Method in brief: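 Human recombinant PACE4 made in S2 insect cells and purified. Assay buffer 20 mM Bis-Tris pH 6.5, 1 mM CaCl2, 1.8 g/L BSA. Substrate 100 µM per well, inhibitors 0–10 µM, 2 units enzyme. Fluorescence (ex 370/em 460 nm) followed in real time for 1 h. Ki from IC50 by Cheng–Prusoff; duplicate or triplicate.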

LNCaP [4] = assay: Antiproliferative activity against human LNCAP cells after 72 hrs by MTT assay; assay type: functional, cell-based; method in brief: as §1
[5] = Half life in human plasma by ion chromatogram-based analysis; assay type: ADME, cell-free
Method in brief: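 Peptide at 50 µM was incubated at 37 °C in human serum from male AB plasma. At each time point, plasma was precipitated with MeOH containing Fmoc-Leu-OH internal standard, centrifuged and filtered. Samples were analysed by UPLC-MS. The peptide/standard ratio of total ion chromatogram peak area was expressed relative to 0 h.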

[6] = Drug uptake in human DU145 cells at 1 uM after 1 hr using FITC labelled compound by flow cytometric analysis relative to FITC-[betaAla]-LLLLRVKR-NH2 peptide; assay type: ADME, cell-based; details: du-145, 1 h
Method in brief: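 DU145 cells were plated at 200000 per dish and grown 48 h at 37 °C. They were exposed to 1 µM N-terminally FITC-labelled peptide for 1 h at 37 °C, then trypsinized, washed and resuspended in PBS. PI at 10 µg/mL was added to gate out dead cells. Parallel tubes were quenched with 0.04% trypan blue to remove membrane-bound signal. Flow cytometry counted at least 10000 events.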

DU-145 [7] = assay: Antiproliferative activity against human DU145 cells up to 300 uM after 72 hrs by MTT assay relative to control; assay type: functional; method in brief: as §1
LNCaP [8] = assay: Antiproliferative activity against human LNCAP cells up to 300 uM after 72 hrs by MTT assay relative to control; assay type: functional; method in brief: as §1
DU-145 [9] = assay: Cytotoxicity against human DU145 cells assessed as effect on live cells up to 100 uM after 1.5 hrs by propidium iodide-staining based FACS analysis; assay type: cell-based; details: du-145, 1.5 h; method in brief: as §2

Molecule	Ratio Ki (Homo sapiens)	IC50 (DU-145 [1]) [nM]	Ki (Furin) [nM]	Ki [3] [nM]	further results
CC(=O)N[C@H](CC(C)C)C(=O)N[C@@H](CC(C)C)C(=O)N[C@@H](CC(C)C)C(=O)N[C@@H](CC(C)C)C(=O)N[C@@H](CCCNC(=N)N)C(=O)N[C@H](C(=O)N[C@@H](CCCCN)C(=O)N[C@@H](CCCNC(=N)N)C(=O)NCCc1c[nH]c2ccccc12)C(C)C	4	14000	280	70	Activity (DU-145 [2]): Toxic; IC50 (LNCaP [4]): 18000 nM; half-life [5]: 48 min
CC(=O)N[C@H](CC(C)C)C(=O)N[C@@H](CC(C)C)C(=O)N[C@@H](CC(C)C)C(=O)N[C@@H](CC(C)C)C(=O)N[C@@H](CCCNC(=N)N)C(=O)N[C@H](C(=O)N[C@@H](CCCCN)C(=O)N[C@@H](CCCNC(=N)N)C(=O)NCCc1ccc(C(=N)N)cc1)C(C)C	10	41000	700	68	IC50 (LNCaP [4]): 67000 nM
CC(=O)N[C@@H](CC(C)C)C(=O)N[C@@H](CC(C)C)C(=O)N[C@@H](CC(C)C)C(=O)N[C@@H](CC(C)C)C(=O)N[C@@H](CCCNC(=N)N)C(=O)N[C@H](C(=O)N[C@@H](CCCCN)C(=O)N[C@@H](CCCNC(=N)N)C(=O)N[C@@H](Cc1ccc(NC(=N)N)cc1)C(N)=O)C(C)C (Ac-LLLLRVKR[Phe(4-guanidino)]-NH2)	13	83000	140	11	IC50 (LNCaP [4]): 92000 nM
CC(C)C[C@H](NC(=O)CCN)C(=O)N[C@@H](CC(C)C)C(=O)N[C@@H](CC(C)C)C(=O)N[C@@H](CC(C)C)C(=O)N[C@@H](CCCNC(=N)N)C(=O)N[C@H](C(=O)N[C@@H](CCCCN)C(=O)N[C@@H](CCCNC(=N)N)C(=O)NCCc1c[nH]c2ccccc12)C(C)C (H-[βAla]LLLLRVKR-Tryptamide)					fold change (FC) [6]: 3.5
CC(C)C[C@H](NC(=O)CCN)C(=O)N[C@@H](CC(C)C)C(=O)N[C@@H](CC(C)C)C(=O)N[C@@H](CC(C)C)C(=O)N[C@@H](CCCNC(=N)N)C(=O)N[C@H](C(=O)N[C@@H](CCCCN)C(=O)N[C@@H](CCCNC(=N)N)C(=O)N[C@@H](CCCCN)C(N)=O)C(C)C (H-[βAla]LLLLRVKRK-NH2)					Drug uptake [6]: Active
CC(C)C[C@H](NC(=O)CCN)C(=O)N[C@@H](CC(C)C)C(=O)N[C@@H](CC(C)C)C(=O)N[C@@H](CC(C)C)C(=O)N[C@@H](CCCNC(=N)N)C(=O)N[C@H](C(=O)N[C@@H](CCCCN)C(=O)N[C@@H](CCCNC(=N)N)C(=O)N[C@@H](CCCNC(=N)N)C(N)=O)C(C)C (H-[βAla]LLLLRVKRR-NH2)					Drug uptake [6]: Active
CC(C)C[C@H](NC(=O)CCN)C(=O)N[C@@H](CC(C)C)C(=O)N[C@@H](CC(C)C)C(=O)N[C@@H](CC(C)C)C(=O)N[C@@H](CCCNC(=N)N)C(=O)N[C@H](C(=O)N[C@@H](CCCCN)C(=O)N[C@@H](CCCNC(=N)N)C(=O)N[C@@H](Cc1c[nH]c2ccccc12)C(N)=O)C(C)C (H-[βAla]LLLLRVKRW-NH2)					fold change (FC) [6]: 2
Ac-LLLLRVKRA-NH2	6	160000	210	37	
Ac-LLLLRVKRD-NH2	2	230000	74	30	
Ac-LLLLRVKRF-NH2	4	70000	74	20	IC50 (LNCaP [4]): 170000 nM
Ac-LLLLRVKRG-NH2	11		500	44	Activity (DU-145 [7]): <50%
Ac-LLLLRVKRH-NH2	4		140	33	Activity (DU-145 [7]): <50%
Ac-LLLLRVKRK-NH2	17	130000	2600	150	Activity (DU-145 [9]): Non-Toxic
Ac-LLLLRVKRL-NH2	6	90000	990	170	
Ac-LLLLRVKRM-NH2	5	130000	170	32	
Ac-LLLLRVKRN-NH2	5		130	28	Activity (DU-145 [7]): <50%
Ac-LLLLRVKRP-NH2	4	210000	990	250	
Ac-LLLLRVKRS-NH2	5	240000	330	64	
Ac-LLLLRVKRT-NH2	5	170000	100	22	
Ac-LLLLRVKRW-NH2	4	25000	110	29	Activity (DU-145 [2]): Toxic; IC50 (LNCaP [4]): 31000 nM
Ac-LLLLRVKRY-NH2	2	100000	64	29	

Further lines, with some results ahead:

Ratio Ki (Homo sapiens)	IC50 (DU-145 [1]) [nM]	Ki (Furin) [nM]	Ki [3] [nM]	Molecule	further results
4	139000	130	32	CC(=O)N[C@@H](CC(C)C)C(=O)N[C@@H](CC(C)C)C(=O)N[C@@H](CC(C)C)C(=O)N[C@@H](CC(C)C)C(=O)N[C@@H](CCCNC(=N)N)C(=O)N[C@H](C(=O)N[C@@H](CCCCN)C(=O)N[C@@H](CCCNC(=N)N)C(=O)N[C@@H](Cc1ccc(N)cc1)C(N)=O)C(C)C (Ac-LLLLRVKR[Phe(4-NH2)]-NH2)	IC50 (LNCaP [4]): 170000 nM
20				Ac-LLLLRVKR-NH2	
4		260	58	Ac-LLLLRVKRE-NH2	Activity (DU-145 [7]): <50%
5	72000	290	64	Ac-LLLLRVKRI-NH2	Activity (LNCaP [8]): <50%
5	210000	190	43	Ac-LLLLRVKRQ-NH2	
16	71000	2500	160	Ac-LLLLRVKRR-NH2	Activity (LNCaP [8]): <50%; Activity (DU-145 [9]): Non-Toxic
5	170000	200	38	Ac-LLLLRVKRV-NH2	
